Experimental data taken from ChEMBL document CHEMBL1149086, “Antimalarial and antitumor evaluation of novel C-10 non-acetal dimers of 10beta-(2-hydroxyethyl)deoxoartemisinin” (J Med Chem, 2004).
pIC50: −log10 of the molar value.

Legend:
CCRF-CEM [1] = experiment: Concentration required to achieve total growth inhibition against leukemia CCRF-CEM cell line; assay type: functional; details: Homo sapiens
COLO 205 [2] = experiment: inhibition against colon COLO 205 cancer cell line; assay type: functional; details: Homo sapiens
CCRF-CEM [3] = experiment: inhibition against leukemia CCRF-CEM cell line; assay type: functional; details: Homo sapiens
COLO 205 [4] = experiment: Concentration of the drug required to achieve 50% cytotoxicity against colon COLO 205 cancer cell line; assay type: functional; details: Homo sapiens, read-out: LC50 (the source's name)
COLO 205 [5] = experiment: Concentration required to achieve total growth inhibition against colon COLO 205 cancer cell line; assay type: functional; details: Homo sapiens
HCT-15 [6] = experiment: Concentration required to achieve total growth inhibition against colon HCT-15 cancer cell line; assay type: functional; details: Homo sapiens
HCT-15 [7] = experiment: Concentration of the drug required to achieve 50% cytotoxicity against colon HCT-15 cancer cell line; assay type: functional; details: Homo sapiens, read-out: LC50 (the source's name)
HCT-116 [8] = experiment: Concentration required to achieve total growth inhibition against colon HCT116 cancer cell line; assay type: functional; details: Homo sapiens
HCT-15 [9] = experiment: inhibition against colon HCT-15 cancer cell line; assay type: functional; details: Homo sapiens
HL-60 [10] = experiment: inhibition against leukemia HL-60(TB) cell line; assay type: functional; details: Homo sapiens
HL-60 [11] = experiment: Concentration of the drug required to achieve 50% cytotoxicity against leukemia HL-60(TB) cell line; assay type: functional; details: Homo sapiens, read-out: LC50 (the source's name)
HL-60 [12] = experiment: Concentration required to achieve total growth inhibition against leukemia HL-60(TB) cell line; assay type: functional; details: Homo sapiens
HCT-116 [13] = experiment: Concentration of the drug required to achieve 50% cytotoxicity against colon HCT116 cancer cell line; assay type: functional; details: Homo sapiens, read-out: LC50 (the source's name)
HCC 2998 [14] = experiment: Concentration required to achieve total growth inhibition against colon HCC2998 cancer cell line; assay type: functional; details: Homo sapiens
HCC 2998 [15] = experiment: inhibition against colon HCC2998 cancer cell line; assay type: functional; details: Homo sapiens
HCC 2998 [16] = experiment: Concentration of the drug required to achieve 50% cytotoxicity against colon HCC2998 cancer cell line; assay type: functional; details: Homo sapiens, read-out: LC50 (the source's name)
HT-29 [17] = experiment: Concentration of the drug required to achieve 50% cytotoxicity against colon HT-29 cancer cell line; assay type: functional; details: Homo sapiens, read-out: LC50 (the source's name)
HT-29 [18] = experiment: inhibition against colon HT-29 cancer cell line; assay type: functional; details: Homo sapiens
HT-29 [19] = experiment: Concentration required to achieve total growth inhibition against colon HT-29 cancer cell line; assay type: functional; details: Homo sapiens
K562 [20] = experiment: Concentration of the drug required to achieve 50% cytotoxicity against leukemia K-562 cell line; assay type: functional; details: Homo sapiens, read-out: LC50 (the source's name)
Jurkat [21] = experiment: Tested for apoptosis in jurkat cells at a concentration of 0 uM of the compound; assay type: functional, Homo sapiens
Outline: (§1)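 Jurkat cells (1 × 10⁶ cells mL⁻¹; >98% viable, <2% background apoptosis) incubated 24 h at 37 °C with compound (0–100 μM range, in DMSO). Nuclei stained with propidium iodide (50 μM) in HBSS with 0.1% Triton-X for 10 min at 37 °C. Apoptotic nuclei measured by flow cytometry. Mean ± SD of triplicate incubations in one experiment; Kruskal–Wallis test against DMSO control.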

Jurkat [22] = experiment: Tested for apoptosis in jurkat cells at a concentration of 0.1 uM of the compound; assay type: functional, Homo sapiens; outline: as §1
Jurkat [23] = experiment: Tested for apoptosis in jurkat cells at a concentration of 0.3 uM of the compound; assay type: functional, Homo sapiens
Outline: (§2)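 Jurkat cells (>98% viable, <2% background apoptosis) at 1 × 10⁶ cells/mL were exposed to 0–100 μM drug (DMSO) for 24 h at 37 °C in 5% CO₂. Nuclei were stained with 50 μM propidium iodide and 0.1% Triton-X in HBSS for 10 min at 37 °C, then scored as apoptotic by flow cytometry. Triplicate incubations in one experiment, mean ± SD; Kruskal–Wallis test versus DMSO control.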

Jurkat [24] = experiment: Tested for apoptosis in jurkat cells at a concentration of 1 uM of the compound; assay type: functional, Homo sapiens; outline: as §2
Jurkat [25] = experiment: Tested for apoptosis in jurkat cells at a concentration of 10 uM of the compound; assay type: functional, Homo sapiens; outline: as §2
Jurkat [26] = experiment: Tested for apoptosis in jurkat cells at a concentration of 100 uM of the compound; assay type: functional, Homo sapiens; outline: as §2
Jurkat [27] = experiment: Tested for apoptosis in jurkat cells at a concentration of 3 uM of the compound; assay type: functional, Homo sapiens; outline: as §2
Jurkat [28] = experiment: Tested for apoptosis in jurkat cells at a concentration of 30 uM of the compound; assay type: functional, Homo sapiens; outline: as §2
Jurkat [29] = experiment: Inhibitory concentration against jurkat cells; assay type: functional, cell-based; details: Homo sapiens
Outline: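 HL60 (2.5 × 10⁴/well) or Jurkat (1 × 10⁵/well) in RPMI-1640 with 10% FBS and 1% L-glutamine, 5% CO2, 37 °C. Exposed to 10⁻¹⁰–10⁻⁴ M for 72 h, final DMSO below 0.5% v/v. [3H]-thymidine (0.5 μCi) added for the final 24 h. Incorporation counted by β-scintillation.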

KM12 [30] = experiment: Concentration required to achieve total growth inhibition against colon KM12 cancer cell line; assay type: functional; details: Homo sapiens
K562 [31] = experiment: Concentration required to achieve total growth inhibition against leukemia K-562 cell line; assay type: functional; details: Homo sapiens
KM12 [32] = experiment: inhibition against colon KM12 cancer cell line; assay type: functional; details: Homo sapiens
KM12 [33] = experiment: Concentration of the drug required to achieve 50% cytotoxicity against colon KM12 cancer cell line; assay type: functional; details: Homo sapiens, read-out: LC50 (the source's name)
MOLT-4 = experiment: inhibition against leukemia MOLT-4 cell line; assay type: functional; details: Homo sapiens
LOX IMVI [34] = experiment: inhibition against melanoma LOX IMVI cell line; assay type: functional; details: Homo sapiens
LOX IMVI [35] = experiment: Concentration of the drug required to achieve 50% cytotoxicity against melanoma LOX IMVI cell line; assay type: cell-based; details: human

`C[C@H]1[C@@H](CCOP(=O)(OCC[C@H]2O[C@@H]3OC4(C)CC[C@H]5[C@H](C)CC[C@@H]([C@H]2C)[C@@]35OO4)Oc2ccccc2)O[C@@H]2OC3(C)CC[C@H]4[C@H](C)CC[C@@H]1[C@@]24OO3` (single isomer, unassigned) was tested, and the TGI (CCRF-CEM [1]) was 56 µM, the GI50 (COLO 205 [2]) was less than 0.01 µM and the GI50 (CCRF-CEM [3]) was 0.0259 µM. For the same compound, the CC50 (COLO 205 [4]) was greater than 100 µM, the TGI (COLO 205 [5]) was 0.17 µM and the TGI (HCT-15 [6]) was greater than 100 µM. The CC50 (HCT-15 [7]) was greater than 100 µM, the TGI (HCT-116 [8]) was greater than 100 µM and the GI50 (HCT-15 [9]) was less than 0.01 µM. For the same compound, the GI50 (HL-60 [10]) was 0.0115 µM, the CC50 (HL-60 [11]) was greater than 100 µM and the TGI (HL-60 [12]) was 2.23 µM. For the same compound, the CC50 (HCT-116 [13]) was greater than 100 µM, the TGI (HCC 2998 [14]) was 2.85 µM and the GI50 (HCC 2998 [15]) was 0.0648 µM. It also gave a CC50 (HCC 2998 [16]) greater than 100 µM, a CC50 (HT-29 [17]) greater than 100 µM and a GI50 (HT-29 [18]) of less than 0.01 µM. For the same compound, the TGI (HT-29 [19]) was 23.2 µM, the CC50 (K562 [20]) was greater than 100 µM and the Activity (Jurkat [21]) was 7.5%. For the same compound, the Activity (Jurkat [22]) was 8.7%, the Activity (Jurkat [23]) was 7.3% and the Activity (Jurkat [24]) was 8.9%. It also gave an Activity (Jurkat [25]) of 11.2%, an Activity (Jurkat [26]) of 20.1% and an Activity (Jurkat [27]) of 8.7%. It also gave an Activity (Jurkat [28]) of 17.3%, a pIC50 (Jurkat [29]) of 4.88 and a TGI (KM12 [30]) of 17.9 µM. It also gave a TGI (K562 [31]) of 100 µM, a GI50 (KM12 [32]) of less than 0.01 µM and a CC50 (KM12 [33]) greater than 100 µM. It also gave a GI50 (MOLT-4) of less than 0.01 µM, a GI50 (LOX IMVI [34]) of 0.0191 µM and an LC50 (LOX IMVI [35]) greater than 100 µM.
